From ChEMBL document CHEMBL1128543, “Computer-aided design and synthesis of 5-substituted tryptamines and their pharmacology at the 5-HT1D receptor: discovery of compounds with potential anti-migraine properties” (J Med Chem, 1995) come the findings set out here.

A value given as a limit tells only on which side of the number the result lay.

Details in all cases: Oryctolagus cuniculus
Assay [1] concerns the target 5-hydroxytryptamine receptor 1D (Homo sapiens) (UniProt P28221). The experiment in a line: The compound was tested for intrinsic activity against 5-HT1D receptor. In short, it runs like this:
(§1)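 Rabbit saphenous vein rings (male New Zealand White; 4–5 mm) mounted on tungsten wires in Krebs–Henseleit buffer, pH 7.4, 37 °C, gassed with 95% O2/5% CO2, at 2 g passive force. Pretreated for 30 min with pargyline (500 μM) and phenoxybenzamine (0.3 μM), then washed. Cumulative 5-HT curve, then after 60 min a test agonist curve. Potency is p[A50]; α is test maximum/5-HT maximum; n ≥ 3.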

The target of assay [2] is 5-hydroxytryptamine receptor 2A (Homo sapiens) (UniProt P28223).
Assay [3] has as its target 5-hydroxytryptamine receptor 1D (Homo sapiens) (UniProt P28221). In words: The compound was tested for binding affinity against 5-HT1D receptor. In short, it runs like this: as §1

5-hydroxytryptamine receptor 1D (Homo sapiens), sequence (P28221 whole entry): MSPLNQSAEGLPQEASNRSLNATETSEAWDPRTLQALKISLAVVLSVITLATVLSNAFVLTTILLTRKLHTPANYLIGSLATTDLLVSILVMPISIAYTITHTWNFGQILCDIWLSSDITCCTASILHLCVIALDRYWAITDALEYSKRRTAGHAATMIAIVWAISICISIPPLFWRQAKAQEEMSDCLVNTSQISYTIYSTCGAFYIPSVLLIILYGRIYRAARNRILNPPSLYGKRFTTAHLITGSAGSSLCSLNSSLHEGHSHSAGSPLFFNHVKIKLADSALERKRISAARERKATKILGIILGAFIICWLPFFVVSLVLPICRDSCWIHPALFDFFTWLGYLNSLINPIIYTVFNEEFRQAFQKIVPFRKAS
5-hydroxytryptamine receptor 2A (Homo sapiens), sequence (P28223 whole entry): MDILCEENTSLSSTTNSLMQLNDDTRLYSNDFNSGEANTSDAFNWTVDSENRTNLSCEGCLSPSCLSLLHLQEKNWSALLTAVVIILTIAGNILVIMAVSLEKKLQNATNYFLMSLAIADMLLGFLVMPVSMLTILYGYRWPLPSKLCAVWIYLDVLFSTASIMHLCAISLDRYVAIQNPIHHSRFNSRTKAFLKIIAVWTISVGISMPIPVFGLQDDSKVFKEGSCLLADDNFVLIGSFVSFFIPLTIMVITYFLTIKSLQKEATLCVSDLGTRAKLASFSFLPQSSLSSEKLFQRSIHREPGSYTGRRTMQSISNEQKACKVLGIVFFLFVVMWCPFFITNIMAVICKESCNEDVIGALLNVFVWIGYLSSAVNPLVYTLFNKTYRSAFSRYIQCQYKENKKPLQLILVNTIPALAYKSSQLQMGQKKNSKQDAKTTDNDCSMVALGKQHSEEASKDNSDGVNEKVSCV

Compound `CCCNC(=O)c1cccc(CN2C(=O)NC(Cc3ccc4[nH]cc(CCN)c4c3)C2=O)c1` (stereo not drawn) gave an Intrinsic activity in assay [1] of 0.99. The results for the p[A50] in assay [2] and in assay [3] were 4.5 and 6.8, respectively.
Regarding `O=C1CC2(CCCC2)CC(=O)N1CCCCN1CCN(c2ncccn2)CC1`, the p[A50] in assay [3] worked out at 4.5.
Take `NCCc1c[nH]c2ccc(CC3NC(=O)N(Cc4cccc(C(=O)Nc5ccccc5)c4)C3=O)cc12` (stereo not drawn): in assay [1], the Intrinsic activity amounted to 0.53. The p[A50] in assay [2] worked out at 3.9; in assay [3], 6.6.
Consider `O=C1CC2(CCCC2)CS(=O)(=O)N1CCCCN1CCN(c2ncccn2)CC1`, for which the p[A50] in assay [2] worked out at 5.1; in assay [3], 4.9.
Regarding `CC(=O)Nc1ccc(CN2C(=O)NC(Cc3ccc4[nH]cc(CCN)c4c3)C2=O)cc1` (stereo not drawn), the Intrinsic activity in assay [1] was determined as 0.81. Besides, in assay [3], the p[A50] stood at 5.8.
As to `CN(C)CCc1c[nH]c2ccc(CCC3NC(=O)N(Cc4ccccc4)C3=O)cc12` (stereo not drawn), the Intrinsic activity in assay [1] came to 0.2. Besides, the values for the p[A50] in assay [2] and in assay [3] were 5.9 and 6.3, respectively.
The matching figures for `COC(=O)c1ccc(CC2NC(=O)N(CCc3ccc4[nH]cc(CCN)c4c3)C2=O)cc1` (stereo not drawn): 0.7, below 4.5 and 7.3.
The matching figures for `CN(C)CCc1c[nH]c2ccc(CCN3C(=O)N[C@@H](Cc4ccc(NS(C)(=O)=O)cc4)C3=O)cc12`: 0.6, below 4.5 and 7.4.
The like results for `CC(=O)Nc1cccc(CC2NC(=O)N(CCc3ccc4[nH]cc(CCN)c4c3)C2=O)c1` (stereo not drawn) were, in that order, 0.7, below 4.5 and 7.
In assay [1], `NCCc1c[nH]c2ccc(CC3NC(=O)N(Cc4ccccc4)C3=O)cc12` (stereo not drawn) gave an Intrinsic activity of 0.72. The p[A50] in assay [2] stood at 4; in assay [3], 6.1.
The like results for `Cc1ccc2[nH]cc(CCN)c2c1` were, in that order, 1, 6.2 and 6.1.
The like results for `Cn1c(Cc2ccc3[nH]cc(CCN)c3c2)cn(Cc2ccccc2)c1=O` were, in that order, 0.95, 6.3 and 7.1.
For `CN1C(=O)NC(Cc2ccc3[nH]cc(CCN)c3c2)C1=O` (stereo not drawn), the p[A50] amounted to 4 in assay [2] and 4.8 in assay [3].
As to `CN(C)CCc1c[nH]c2ccc(CC3NC(=O)N(Cc4cccc(NC(=O)c5ccccc5)c4)C3=O)cc12` (stereo not drawn), the Intrinsic activity in assay [1] is 0.55. In addition, the values for the p[A50] in assay [2] and in assay [3] were 5 and 6.3, respectively.
For the compound `O=C(c1ccc(F)cc1)C1CCN(CCn2c(=O)[nH]c3ccccc3c2=O)CC1`, the values for the p[A50] in assay [2] and in assay [3] were 9.1 and 6, respectively.
Compound `CN(C)CCc1c[nH]c2ccc(CCN3C(=O)NC(Cc4ccc([N+](=O)[O-])cc4)C3=O)cc12` (stereo not drawn) showed an Intrinsic activity in assay [1] of 0.6. Further, the p[A50] in assay [2] was below 4.5; in assay [3], 6.8.
On to `COc1ccc2[nH]cc(C3=CCNCC3)c2c1`, for which the Intrinsic activity in assay [1] stood at 0.89. This compound had a p[A50] in assay [3] of 7.1.
Take `NCCc1c[nH]c2ccccc12`: the Intrinsic activity in assay [1] was 0.86. Moreover, the values for the p[A50] in assay [2] and in assay [3] were 6.1 and 6.9, respectively.
The matching figures for `CN(C)CCc1c[nH]c2ccc(CCN3C(=O)CNC3=O)cc12`: 0.5, below 4.5 and 6.1.
For `O=C(CCCN1CCC2(CC1)C(=O)NCN2c1ccccc1)c1ccc(F)cc1`, the results for the p[A50] in assay [2] and in assay [3] were 9.7 and 5.8, respectively.
Take `CCC(CO)NC(=O)[C@H]1C=C2c3cccc4c3c(cn4C)CC2N(C)C1` (stereo partly drawn): the Intrinsic activity in assay [1] was determined as 0.64. The compound further came in with a p[A50] in assay [3] of 6.7.
The compound `CN1C(=O)NC[C@@H]1Cc1ccc2[nH]cc(CCN)c2c1` had an Intrinsic activity in assay [1] of 0.88. Besides, the values for the p[A50] in assay [2] and in assay [3] were 5 and 6.9, respectively.
`CN(C)CCc1c[nH]c2ccc(C[C@H]3CNC(=O)N3C)cc12` yielded an Intrinsic activity in assay [1] of 1. Besides, the results for the p[A50] in assay [2] and in assay [3] were below 4.5 and 7, respectively.
The matching figures for `NCCc1c[nH]c2ccc(CC3NC(=O)N(Cc4cccc(NC(=O)c5ccccc5)c4)C3=O)cc12` (stereo not drawn): 0.85, 4.6 and 7.3.
As for `CN1C(=O)N(Cc2ccccc2)CC1Cc1ccc2[nH]cc(CCN)c2c1` (stereo not drawn), the values for the p[A50] in assay [2] and in assay [3] were 5 and 7.5, respectively.
In assay [1], `CN(C)CCc1c[nH]c2ccc(O)cc12` had an Intrinsic activity of 0.92. In addition, the p[A50] turned out to be 6.8 in assay [2] and 7.3 in assay [3].
Compound `NCCc1c[nH]c2ccc(CC3NC(=O)N(CCc4ccccc4)C3=O)cc12` (stereo not drawn) displayed an Intrinsic activity in assay [1] of 0.67. Also, the p[A50] stood at 4.5 in assay [2] and 6.7 in assay [3].
`CN(C)CCc1c[nH]c2ccc(CC3NC(=O)N(CCc4ccccc4)C3=O)cc12` (stereo not drawn) displayed an Intrinsic activity in assay [1] of 0.39. The compound also registered a p[A50] in assay [3] of 6.
The like results for `CNS(=O)(=O)Cc1ccc2[nH]cc(CCN(C)C)c2c1` were, in that order, 0.83 and 6.6.
The compound `NCCc1c[nH]c2ccc(CCC3NC(=O)N(Cc4ccccc4)C3=O)cc12` (stereo not drawn) gave an Intrinsic activity in assay [1] of 0.9. Further, the p[A50] in assay [2] was below 4.5; in assay [3], 6.7.
As to `NCCc1c[nH]c2ccc(CC3NC(=O)N(CCCc4ccccc4)C3=O)cc12` (stereo not drawn), the Intrinsic activity in assay [1] was found to be 0.93. Moreover, the p[A50] in assay [2] is below 4.5; in assay [3], 6.6.
As for `CNCCc1c[nH]c2ccc(CCN3C(=O)NC(Cc4cccc(NC(C)=O)c4)C3=O)cc12` (stereo not drawn), the Intrinsic activity in assay [1] came to 0.6. Moreover, the p[A50] in assay [2] was below 4.5; in assay [3], 6.9.
The matching figures for `CNC(=O)c1cccc(CN2C(=O)NC(Cc3ccc4[nH]cc(CCN)c4c3)C2=O)c1` (stereo not drawn): 0.71, 4.3 and 5.8.
The like results for `CN1C(=O)N(Cc2ccccc2)C(=O)C1Cc1ccc2[nH]cc(CCN)c2c1` (stereo not drawn) were, in that order, 1, below 4.5 and 6.
In turn, `C[C@@H](CO)NC(=O)[C@@H]1C=C2c3cccc4[nH]cc(c34)C[C@H]2N(C)C1` displayed an Intrinsic activity in assay [1] of 0.9. In assay [3], the p[A50] was 9.
With `CC(=O)Nc1cccc(CC2NC(=O)N(CCc3ccc4[nH]cc(CCN(C)C)c4c3)C2=O)c1` (stereo not drawn), the Intrinsic activity in assay [1] came to 0.6. Further, the p[A50] in assay [2] was below 4.5; in assay [3] it was 7.2.
For the compound `NCCc1c[nH]c2ccc(CC3NC(=O)N(Cc4ccc(C(=O)Nc5ccccc5)cc4)C3=O)cc12` (stereo not drawn), the Intrinsic activity in assay [1] is 0.7. Further, the p[A50] in assay [2] worked out at 4.5; in assay [3], 5.9.
For the compound `CN(C)CCc1c[nH]c2ccc(CC3NC(=O)N(Cc4ccccc4)C3=O)cc12` (stereo not drawn), the p[A50] in assay [2] was below 4.5; in assay [3] it was 5.6.
`NCCc1c[nH]c2ccc(CC3NC(=O)N(Cc4ccc(-c5ccccc5)cc4)C3=O)cc12` (stereo not drawn): the Intrinsic activity in assay [1] came to 0.6. This compound also registered a p[A50] in assay [3] of 6.7.
`CN(C)CCc1c[nH]c2ccc(CC3NC(=O)N(Cc4ccc(Oc5ccccc5)cc4)C3=O)cc12` (stereo not drawn) showed an Intrinsic activity in assay [1] of 0.79. The p[A50] in assay [2] was determined as 4.7; in assay [3], 7.4.
In assay [1], `CN(C)CCc1c[nH]c2ccc(CCN3C(=O)NC(Cc4ccc(NS(C)(=O)=O)cc4)C3=O)cc12` (stereo not drawn) yielded an Intrinsic activity of 0.6. For the same compound, the values for the p[A50] in assay [2] and in assay [3] were below 4.5 and 7.4, respectively.
`CNCCc1c[nH]c2ccc(CCN3C(=O)CNC3=O)cc12` came in with an Intrinsic activity in assay [1] of 0.7. The p[A50] in assay [2] was below 4.5; in assay [3] it was 6.7.
The matching figures for `NCCc1c[nH]c2ccc(CC3NC(=O)N(Cc4cccc(Oc5ccccc5)c4)C3=O)cc12` (stereo not drawn): 0.79, 4.7 and 7.4.
Consider `O=C1NCN(c2ccccc2)C12CCN(CC1COc3ccccc3O1)CC2` (stereo not drawn), for which the p[A50] in assay [2] is 6.2; in assay [3] it was 5.1.
The compound `NCCc1c[nH]c2ccc(C(N)=O)cc12` registered an Intrinsic activity in assay [1] of 0.84. Moreover, the p[A50] stood at 5.9 in assay [2] and 8.1 in assay [3].
As to `CS(=O)(=O)Nc1ccc(CC2NC(=O)N(CCc3ccc4[nH]cc(CCN)c4c3)C2=O)cc1` (stereo not drawn), the Intrinsic activity in assay [1] is 0.8. Also, the p[A50] in assay [2] is 5.2; in assay [3], 7.4.
The matching figures for `CS(=O)(=O)Nc1ccc(C[C@H]2NC(=O)N(CCc3ccc4[nH]cc(CCN)c4c3)C2=O)cc1`: 0.7, 5.3 and 7.1.
Turning to `CS(=O)(=O)Nc1cccc(CC2NC(=O)N(CCc3ccc4[nH]cc(CCN)c4c3)C2=O)c1` (stereo not drawn), in assay [1], the Intrinsic activity came to 0.8. Further, the p[A50] was below 4.5 in assay [2] and 7.2 in assay [3].
